Measurements pooled from the literature.
Target: Serine/threonine-protein kinase Sgk3 (SGK3, Homo sapiens, UniProt Q96BR1)
Residues used in one study (Q96BR1 1-496): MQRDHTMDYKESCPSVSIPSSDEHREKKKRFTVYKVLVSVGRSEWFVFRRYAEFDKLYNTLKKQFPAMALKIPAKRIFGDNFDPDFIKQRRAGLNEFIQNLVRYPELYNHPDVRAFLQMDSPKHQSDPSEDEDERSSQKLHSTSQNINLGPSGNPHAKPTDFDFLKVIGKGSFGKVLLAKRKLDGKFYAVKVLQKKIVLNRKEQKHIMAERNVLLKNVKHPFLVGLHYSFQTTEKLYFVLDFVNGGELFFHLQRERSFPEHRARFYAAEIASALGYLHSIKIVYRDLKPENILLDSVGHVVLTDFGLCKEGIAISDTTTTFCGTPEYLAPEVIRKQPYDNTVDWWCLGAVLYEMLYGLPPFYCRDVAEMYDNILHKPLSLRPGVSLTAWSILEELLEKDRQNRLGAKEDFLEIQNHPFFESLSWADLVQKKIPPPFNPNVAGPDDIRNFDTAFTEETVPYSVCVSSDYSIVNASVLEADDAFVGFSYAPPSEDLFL

SMILES	observed	mode	method	concentration	quantity	result
COc1cc(Cl)c(C(=O)N[C@@H](CN[C@H]2CC[C@@H](N)CC2)Cc2ccc(C#N)cc2)cc1-c1ccc(CN[C@H](C)c2ccc(C)cc2)o1	enzyme activity	inhibitor		1 µM	remaining activity	83%
Cc1c(NC(=O)c2cc(C(N)=O)nc3cc(F)ccc23)c(C(F)(F)F)nn1Cc1ccc(C#N)cc1	cell-free assay		competition with immobilised ligand	1 µM	remaining binding	83%
Cc1ccc(Nc2nccc(N(C)c3ccc4c(C)n(C)nc4c3)n2)cc1S(N)(=O)=O	enzyme activity	inhibitor		0.3 µM	inhibition	10%
Cc1nc(C2CCN(C(=O)c3ccc(OC(F)(F)F)cc3N)CC2)c2ncc(N3CCN(C)CC3)cc2n1	cell-free assay		competition with immobilised ligand	1 µM	remaining binding	93%
CNC(=O)c1cc(Oc2ccc(NC(=O)Nc3ccc(Cl)c(C(F)(F)F)c3)cc2)ccn1	enzyme activity	inhibitor		10 µM	inhibition	11%
Oc1cccc(-c2nc(N3CCOCC3)c3oc4ncccc4c3n2)c1	cell-free assay			0.5 µM	remaining signal	95.8%
Cc1cc(NC(=O)c2cccc3cc(-c4cccc5[nH]nc(N)c45)ccc23)ccc1F	enzyme activity	inhibitor		0.1 µM	activity vs control	106%
Cc1ccc(NC(=O)c2ccc(C)c(C(F)(F)F)c2)cc1C#Cc1nn(C2CCC(O)CC2)c2ncnc(N)c12 (stereo not drawn)	cell-free assay			10 µM	remaining signal	98%
Cc1ccc(C(=O)Nc2ccc(CN3CCN(C)CC3)c(C(F)(F)F)c2)cc1C#Cc1cnc2cccnn12	enzyme activity	inhibitor		23.5 nM	remaining activity	70%
CCCOc1ccc(OC)c(F)c1C(=O)c1ccc(C(=O)N[C@@H]2CNC[C@H]2NC(=O)c2ccc3[nH]ncc3c2)cc1	enzyme activity	inhibitor		10 µM	remaining activity	23%
CCN(CC)c1ccc(C2=NNC(=O)CC2C)cc1[N+](=O)[O-] (stereo not drawn)	enzyme activity	inhibitor		10 µM	remaining activity	114%
COc1cc2ncnc(Nc3ccc(Oc4ccccc4)c(C)c3C)c2cc1OC	enzyme activity	inhibitor		1 µM	inhibition	-5%
CCCCNc1ncc2c(-c3ccc(F)cc3)nn(C[C@H]3CC[C@H](N)CC3)c2n1	target engagement in cells	inhibitor	chemoproteomics	20 mM	inhibition	-2.1%
O=C(Nc1cccnn1)N1CC(C/C=C/c2cncc(Oc3ccc(C(F)(F)F)cn3)n2)C1	cell-free assay		competition with immobilised ligand	1 µM	remaining binding	87%
CS(=O)(=O)CCNCc1ccc(-c2ccc3ncnc(Nc4ccc(OCc5cccc(F)c5)c(Cl)c4)c3c2)o1	cell-free assay			0.5 µM	remaining signal	102%
O=C(Nc1cnn(-c2csc(C(=O)NC3COC3)c2)c1)Nc1ccccc1Cl	enzyme activity	inhibitor		5 µM	remaining activity	93.8%
Cc1cc(NC(=O)c2cccc(S(F)(F)(F)(F)F)c2)cc(-n2ccn3nc(-c4cccnc4)cc23)c1	cell-free assay		competition with immobilised ligand	1 µM	remaining binding	72.1%
CC(C)(C)c1nc2c(s1)c1nc(N)ncc1c1ccc(NS(=O)(=O)c3c(F)cccc3F)c(F)c12	enzyme activity	inhibitor	radiometric	1 µM	remaining activity	89%
CS(=O)(=O)N1CCCC(NC(=O)[C@H](CCC2CCCCC2)NC(=O)c2ccc(CNC(=O)c3cnc4ccccn34)cc2)C1 (stereo partly drawn)	cell-free assay		competition with immobilised ligand	0.1 µM	remaining binding	74%
COc1cccc2c(NCc3ccccc3)nc(-n3c(N)nc4ccccc43)nc12	target engagement in cells	inhibitor	chemoproteomics	20 mM	inhibition	-7.6%
CO[C@H]1CC[C@H](CNc2ccc(S(=O)(=O)NC(=O)c3ccc(N4CCN(CC5=C(c6ccc(Cl)cc6)CC(C)(C)CC5)CC4)cc3Oc3cnc4[nH]ccc4c3)cc2[N+](=O)[O-])CC1	cell-free assay		competition with immobilised ligand	1 µM	remaining binding	99%
Cc1cnc(NC2CCOCC2)nc1-n1cnc(C(=O)NC(CN)c2cc(F)cc(Cl)c2)c1 (stereo not drawn)	enzyme activity	inhibitor	radiometric	1 µM	remaining activity	92%
Cn1nc(C(=O)NCc2ccc(C(=O)O)cc2)cc1-c1ccc2[nH]ccc2c1	cell-free assay		competition with immobilised ligand	0.1 µM	remaining binding	96%
O=C1Nc2ccc(Cl)cc2C1=Cc1cc(Cl)c(O)c(Cl)c1	cell-free assay			0.5 µM	remaining signal	98.6%
